Calls of active or inactive are those of the source. No cut-off for these calls is given here.
How the values were obtained:
Sus scrofa [1] = organism: Sus scrofa; assay: Binding affinity to porcine tubulin after overnight incubation by streptavidin pull down assay
How it was run: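 Purified porcine neuronal tubulin incubated with biotin, biotinylated probe or control probe in NETN buffer at 4 °C. Streptavidin Dynabeads 1 h at 4 °C, six washes, then SDS-PAGE and α-tubulin immunoblot.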

A549 [2] = assay: Binding affinity to tubulin alpha in human A549 cells immunoblot based based pull down assay; format: cell-based
How it was run: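 A549 lysate in NETN buffer incubated with biotin, biotinylated probe or control probe at 4 °C, then streptavidin Dynabeads 1 h at 4 °C. Beads washed six times, bound proteins run on SDS-PAGE and immunoblotted for α-tubulin.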

A549 [3] = assay: Cell cycle arrest in human A549 cells assessed as accumulation at G0/G1 phase at cytotoxic IC50 after 24 hrs by propidium iodide staining based flow cytometry (reference value: 46.39 +/- 1.75%); format: functional
A549 [4] = assay: Cell cycle arrest in human A549 cells assessed as accumulation at S phase at cytotoxic IC50 after 24 hrs by propidium iodide staining based flow cytometry (reference value: 32.37 +/- 1.23%); format: functional
A549 [5] = assay: Cell cycle arrest in human A549 cells assessed as accumulation at G2/M phase at cytotoxic IC50 after 24 hrs by propidium iodide staining based flow cytometry (reference value: 20.95 +/- 0.8%); format: functional
A549 [6] = assay: Activation of spindle assembly checkpoint in human A549 cells assessed as mitotic index by measuring cells positive for histone H3 phosphorylation at Ser10 residue at cytotoxic IC50 after 4 hrs by FITC staining based immunofluorescence assay (reference value: 3.3 +/- 0.17); format: functional
MDA-MB-231 = assay: Cytotoxicity against human MDA-MB-231 cells at 30 uM by MTS assay; format: functional, cell-based
A549 [7] = assay: Activation of spindle assembly checkpoint in human A549 cells assessed as cells positive for histone H3 phosphorylation at Ser10 residue by measuring mitotic cell population at cytotoxic IC50 after 4 hrs by propidium iodide staining based flow cytometry (reference value: 6.9%); format: functional
A549 [8] = assay: Activation of spindle assembly checkpoint in human A549 cells assessed as increase in histone H3 phosphorylation at Ser10 residue at cytotoxic IC50 after 12 to 24 hrs by immunoblot analysis; format: functional, cell-based
HCT-116 [9] = assay: Cytotoxicity against human HCT116 cells at 30 uM by MTS assay relative to control; format: functional
How it was run: (§1)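 MTS read-out (CellTiter 96 AQueous One) of proliferation in A549 or HCT-116 cells grown in DMEM with 10% FBS at 37 °C, 5% CO2. Taxol-resistant A549 cells were exposed for 72 h. Compounds were screened at 30 μM versus vehicle, with ≥50% inhibition counted active. Actives were then tested over a concentration range for IC50. Triplicate wells, three independent experiments, mean ± SD.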

HCT-116 [10] = assay: Cytotoxicity against human HCT116 cells by MTS assay; format: functional, cell-based; how it was run: as §1
Sus scrofa [11] = organism: Sus scrofa; assay: Inhibition of porcine tubulin polymerization after 60 mins by spectrometric method
How it was run: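 Purified tubulin was incubated at 37 °C with compound at 5, 10 or 20 μM, with DMSO as vehicle. Polymerization was followed as the rise in absorbance at 340 nm over 60 min. Taxol (10 μM) and nocodazole (10 μM) served as controls. Three independent experiments were run.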

A549 [12] = assay: Activation of spindle assembly checkpoint in human A549 cells assessed as mitotic index by measuring cells positive for histone H3 phosphorylation at Ser10 residue at cytotoxic IC50 after 2 hrs by FITC staining based immunofluorescence assay (reference value: 2.67 +/- 0.21); format: functional
A549 [13] = assay: Activation of spindle assembly checkpoint in human A549 cells assessed as mitotic index by measuring cells positive for histone H3 phosphorylation at Ser10 residue at cytotoxic IC50 after 16 hrs by FITC staining based immunofluorescence assay (reference value: 3.23 +/- 0.15); format: functional
A549 [14] = assay: Cell cycle arrest in human A549 cells assessed as accumulation at G0/G1 phase at 0.5 times cytotoxic IC50 after 24 hrs by propidium iodide staining based flow cytometry (reference value: 46.39 +/- 1.75%); format: functional
A549 [15] = assay: Activation of spindle assembly checkpoint in human A549 cells assessed as cells positive for histone H3 phosphorylation at Ser10 residue by measuring mitotic cell population at cytotoxic IC50 after 2 hrs by propidium iodide staining based flow cytometry (reference value: 6.9%); format: functional
A549 [16] = assay: Activation of spindle assembly checkpoint in human A549 cells assessed as increase in BubR1 phosphorylation at cytotoxic IC50 after 6 to 24 hrs by immunoblot analysis; format: functional, cell-based
A549 [17] = assay: Cell cycle arrest in human A549 cells assessed as accumulation at G0/G1 phase at 1.5 times cytotoxic IC50 after 24 hrs by propidium iodide staining based flow cytometry (reference value: 46.39 +/- 1.75%); format: functional
MCF7 = assay: Cytotoxicity against human MCF7 cells at 30 uM by MTS assay; format: functional, cell-based
A549 [18] = assay: Induction of DNA damage in human A549 cells assessed as gamma-H2AX foci formation after 12 hrs by DAPI staining based immunofluorescence assay; format: functional, cell-based
How it was run: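 A549 cells treated 12 h, with camptothecin (2 μM, 2 h) and DMSO as comparators. Cells fixed and immunostained with mouse monoclonal anti-γ-H2AX, nuclei counterstained with DAPI, foci examined by immunofluorescence.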

A549 [19] = assay: Activation of spindle assembly checkpoint in human A549 cells assessed as cells positive for histone H3 phosphorylation at Ser10 residue by measuring mitotic cell population at cytotoxic IC50 after 8 hrs by propidium iodide staining based flow cytometry (reference value: 6.9%); format: functional
A549 [20] = assay: Cytotoxicity against human A549 cells at 30 uM by MTS assay relative to control; format: functional; how it was run: as §1
A549 [21] = assay: Cell cycle arrest in human A549 cells assessed as accumulation at G2/M phase at 0.5 times cytotoxic IC50 after 24 hrs by propidium iodide staining based flow cytometry (reference value: 20.95 +/- 0.8%); format: functional
HeLa = assay: Cytotoxicity against human HeLa cells at 30 uM by MTS assay; format: functional, cell-based
HT-29 = assay: Cytotoxicity against human HT-29 cells at 30 uM by MTS assay; format: functional, cell-based
A549 [22] = assay: Induction of DNA damage in human A549 cells assessed as increase in CHK1 phosphorylation level after 12 hrs by immunoblot analysis; format: functional, cell-based
How it was run: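 A549 cells treated 12 h, with camptothecin (2 μM, 2 h) and DMSO as comparators. Total lysates immunoblotted for γ-H2AX and pS345 CHK1.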

A549 [23] = assay: Cell cycle arrest in human A549 cells assessed as accumulation at G2/M phase after 24 hrs by propidium iodide staining based flow cytometry; format: functional
A549 [24] = assay: Activation of spindle assembly checkpoint in human A549 cells assessed as mitotic index by measuring cells positive for histone H3 phosphorylation at Ser10 residue at cytotoxic IC50 after 8 hrs by FITC staining based immunofluorescence assay (reference value: 3.17 +/- 0.15); format: functional
A549 [25] = assay: Antiproliferative activity against human A549 cells after 72 hrs by MTS assay; format: functional, cell-based; details: A549, 72 h; how it was run: as §1
A549 [26] = assay: Induction of DNA damage in human A549 cells assessed as increase in gamma-H2AX level after 12 hrs by immunoblot analysis; format: functional, cell-based
How it was run: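 A549 cells treated for 12 h, with DMSO as diluent; camptothecin at 2 μM for 2 h served as positive control. Total cell lysates were immunoblotted for γ-H2AX (Ser139 phosphorylated H2AX) and pS345 CHK1. Immunofluorescence for γ-H2AX foci with DAPI counterstain was run in parallel.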

A549 [27] = assay: Activation of spindle assembly checkpoint in human A549 cells assessed as cells positive for histone H3 phosphorylation at Ser10 residue by measuring mitotic cell population at cytotoxic IC50 after 16 hrs by propidium iodide staining based flow cytometry (reference value: 6.9%); format: functional
A549 [28] = assay: Cell cycle arrest in human A549 cells assessed as accumulation at S phase at 0.5 times cytotoxic IC50 after 24 hrs by propidium iodide staining based flow cytometry (reference value: 32.37 +/- 1.23%); format: functional
A549 [29] = assay: Cytotoxicity against human A549 cells by MTS assay; format: functional, cell-based; how it was run: as §1
A549 [30] = assay: Cell cycle arrest in human A549 cells assessed as accumulation at S phase at 1.5 times cytotoxic IC50 after 24 hrs by propidium iodide staining based flow cytometry (reference value: 32.37 +/- 1.23%); format: functional
A549 [31] = assay: Cell cycle arrest in human A549 cells assessed as accumulation at G2/M phase at 1.5 times cytotoxic IC50 after 24 hrs by propidium iodide staining based flow cytometry (reference value: 20.95 +/- 0.8%); format: functional
A549 [32] = assay: Induction of DNA damage in human A549 cells assessed as increase in gamma-H2AX level at 2 uM after 2 hrs by immunoblot analysis; format: functional, cell-based
How it was run: (§2)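 A549 cells were treated for 2 h with DMSO as diluent. Total cell lysates were run on 12% SDS-PAGE and transferred to PVDF. Membranes were blocked in PBST with 5% BSA and immunoblotted for γ-H2AX and pS345 CHK1, with HRP secondary detection.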

A549 [33] = assay: Induction of DNA damage in human A549 cells assessed as increase in CHK1 phosphorylation level at 2 uM after 2 hrs by immunoblot analysis; format: functional, cell-based; how it was run: as §2
A549 [34] = assay: Induction of DNA damage in human A549 cells assessed as gamma-H2AX foci formation at 2 uM after 2 hrs by DAPI staining based immunofluorescence assay; format: functional, cell-based
How it was run: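 A549 cells were treated for 2 h with DMSO as diluent, then fixed. Cells were immunostained with a mouse monoclonal anti-γ-H2AX antibody, with DAPI as DNA counterstain, and γ-H2AX foci were scored by immunofluorescence.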

O=C(O)CCCC[C@@H]1SC[C@@H]2NC(=O)N[C@@H]21
Activity (Sus scrofa [1]): inactive
Activity (A549 [2]): inactive

Cc1cc2c(=O)[nH]c(CN(CCCNC(=O)CCCC[C@@H]3SC[C@@H]4NC(=O)N[C@@H]43)Cc3ccc(C#N)cc3)nc2s1
Activity (Sus scrofa [1]): inactive
Activity (A549 [2]): inactive

O=c1[nH]cc(F)c(=O)[nH]1 [FLUOROURACIL]
Activity (A549 [3]): 29.61%
Activity (A549 [4]): 59.27%
Activity (A549 [5]): 8.9%

Cc1cc2c(=O)[nH]c(CSC(=S)NCc3ccc(C#N)cc3)nc2s1
Activity_index (A549 [6]): 9.67
Activity (MDA-MB-231): inactive
Activity (A549 [7]): 10.2%
Activity (A549 [8]): Active
Activity (HCT-116 [9]): >=50%
IC50 (HCT-116 [10]): 22.6 µM
inhibition (Sus scrofa [11]): Dose-dependent effect
Activity_index (A549 [12]): 6.63
Activity_index (A549 [13]): 19.17
Activity (A549 [14]): 43.91%
Activity (A549 [15]): 6.9%
Activity (A549 [16]): Active
Activity (A549 [17]): 17%
Activity (MCF7): inactive
Activity (A549 [3]): 24.24%
Activity (A549 [18]): inactive
Activity (A549 [19]): 13.7%
Activity (A549 [20]): >=50%
Activity (A549 [21]): 23.59%
Activity (HeLa): inactive
Activity (HT-29): inactive
Activity (A549 [22]): inactive
Activity (A549 [23]): Dose-dependent effect
Activity_index (A549 [24]): 15.6
Activity (A549 [4]): 19.85%
IC50 (A549 [25]): 7.31 µM
Activity (A549 [26]): inactive
Activity (A549 [5]): 55.74%
Activity (A549 [27]): 19.5%
Activity (A549 [28]): 30.89%
IC50 (A549 [29]): 4.78 µM
Activity (A549 [30]): 18.45%
Activity (A549 [31]): 61.89%

Cc1cc2c(=O)[nH]c(CSC(=S)NCc3cccs3)nc2s1
Activity (MDA-MB-231): inactive
Activity (HCT-116 [9]): >=50%
IC50 (HCT-116 [10]): 27.8 µM
Activity (MCF7): inactive
Activity (A549 [20]): >=50%
Activity (HeLa): inactive
Activity (HT-29): inactive
IC50 (A549 [29]): 23 µM

CC[C@@]1(O)C(=O)OCc2c1cc1n(c2=O)Cc2cc3ccccc3nc2-1
Activity (A549 [32]): Active
Activity (A549 [33]): Active
Activity (A549 [34]): Active

COc1ccc(CNC(=S)SCc2nc3sc(C)cc3c(=O)[nH]2)cc1
Activity (MDA-MB-231): inactive
Activity (HCT-116 [9]): >=50%
IC50 (HCT-116 [10]): 24.5 µM
Activity (MCF7): inactive
Activity (A549 [20]): >=50%
Activity (HeLa): inactive
Activity (HT-29): inactive
IC50 (A549 [29]): 29.1 µM

Cc1cc2c(=O)[nH]c(CSC(=S)NCc3ccc(Br)cc3)nc2s1
Activity (MDA-MB-231): inactive
Activity (HCT-116 [9]): >=50%
IC50 (HCT-116 [10]): 28.7 µM
Activity (MCF7): inactive
Activity (A549 [20]): >=50%
Activity (HeLa): inactive
Activity (HT-29): inactive
IC50 (A549 [29]): 21.9 µM

Cc1ccc(CNC(=S)SCc2nc3sc(C)cc3c(=O)[nH]2)cc1
Activity (MDA-MB-231): inactive
Activity (HCT-116 [9]): >=50%
IC50 (HCT-116 [10]): 28 µM
Activity (MCF7): inactive
Activity (A549 [20]): >=50%
Activity (HeLa): inactive
Activity (HT-29): inactive
IC50 (A549 [29]): 26.5 µM

Cc1cc2c(=O)[nH]c(CSC(=S)NCc3ccco3)nc2s1
Activity (MDA-MB-231): inactive
Activity (HCT-116 [9]): >=50%
IC50 (HCT-116 [10]): 29.8 µM
Activity (MCF7): inactive
Activity (A549 [20]): >=50%
Activity (HeLa): inactive
Activity (HT-29): inactive
IC50 (A549 [29]): > 30 µM
